Assay results: ChEMBL document CHEMBL5724801, “EUbOPEN Chemogenomics Library - Multiplex” (2024)
“And” between values parts separate entries of the source, which are not always exact repeats. Equal entries are not always repeated.

Test system: Fibroblast
Assay: Multiplex assay against human fibroblast
Assay type: toxicity, cell-based
Method in brief: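 Imaging took place on a CQ1 microscope at 37°C and 5% CO2 once compound had been added to live cells stained at seeding with Hoechst33342, BioTracker Green Microtubule Cytoskeleton Dye, MitoTracker Red and Annexin V Alexa Fluor 680. CellPathfinder machine-learning gating classed cells as Hoechst high-intensity objects or normal cells, classed normal cells as having healthy, pyknosed or fragmented nuclei, and classed pyknosed cells as mitotic or apoptotic. Tubulin, mitochondrial-mass and membrane-permeability phenotypes are per cents of the healthy-nucleus cells.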

[1] = 12 h, 1 µM, compound concentration 1 uM
[2] = 12 h, 10 µM, compound concentration 10 uM
[3] = 24 h, 1 µM, compound concentration 1 uM
[4] = 24 h, 10 µM, compound concentration 10 uM
[5] = 48 h, 1 µM, compound concentration 1 uM
[6] = 48 h, 10 µM, compound concentration 10 uM

COCCNc1cc(NC(=O)N2CCCc3cc(CN4CCOCC4=O)c(C=O)nc32)ncc1C#N
Population Fragmented Nuclei (%) [1]: 9.19% and 4.72% | Population Healthy Nuclei (%) [1]: 62.7% and 77.36% | Population Hoechst High Intensity Objects (%) [1]: 0% | Population Membrane Permeable-Phenotype (%) [1]: 4.31% and 4.27% | Population Mitochondria Different-Phenotype (%) [1]: 4.31% and 6.71% | Population Mitotic Cells (%) [1]: 92.31% and 76.32% | Population Normal (%) [1]: 100% | Population Pyknosed Nuclei (%) [1]: 28.11% and 17.92% | Population Tubulin-Different-Phenotype (%) [1]: 12.07% and 18.29% | Total Cell Count [1]: 185 and 212 | Population Apoptotic (%) [2]: 11.11% and 16.67% | Population Fragmented Nuclei (%) [2]: 13.02% and 4.35% | Population Healthy Nuclei (%) [2]: 54.17% and 72.83% | Population Hoechst High Intensity Objects (%) [2]: 0% and 0.54% | Population Membrane Permeable-Phenotype (%) [2]: 9.62% and 8.21% | Population Mitochondria Different-Phenotype (%) [2]: 20.19% and 13.43% | Population Mitotic Cells (%) [2]: 88.89% and 83.33% | Population Normal (%) [2]: 100% and 99.46% | Population Pyknosed Nuclei (%) [2]: 32.81% and 22.83% | Population Tubulin-Different-Phenotype (%) [2]: 43.27% and 48.51% | Total Cell Count [2]: 192 and 185 | Population Fragmented Nuclei (%) [3]: 7.46% and 3.69% | Population Healthy Nuclei (%) [3]: 72.64% and 83.41% | Population Hoechst High Intensity Objects (%) [3]: 0% | Population Membrane Permeable-Phenotype (%) [3]: 4.79% and 2.76% | Population Mitochondria Different-Phenotype (%) [3]: 2.05% and 5.52% | Population Mitotic Cells (%) [3]: 95% and 78.57% | Population Normal (%) [3]: 100% | Population Pyknosed Nuclei (%) [3]: 19.9% and 12.9% | Population Tubulin-Different-Phenotype (%) [3]: 10.27% and 12.15% | Total Cell Count [3]: 201 and 217 | Population Apoptotic (%) [4]: 26.32% and 30% | Population Fragmented Nuclei (%) [4]: 10.14% and 8.42% | Population Healthy Nuclei (%) [4]: 71.5% and 70.53% | Population Hoechst High Intensity Objects (%) [4]: 0% | Population Membrane Permeable-Phenotype (%) [4]: 12.84% and 7.46% | Population Mitochondria Different-Phenotype (%) [4]: 15.54% and 15.67% | Population Mitotic Cells (%) [4]: 73.68% and 70% | Population Normal (%) [4]: 100% | Population Pyknosed Nuclei (%) [4]: 18.36% and 21.05% | Population Tubulin-Different-Phenotype (%) [4]: 43.24% and 50.75% | Total Cell Count [4]: 207 and 190 | Population Apoptotic (%) [5]: 15.38% and 26.32% | Population Fragmented Nuclei (%) [5]: 7.73% and 4.91% | Population Healthy Nuclei (%) [5]: 86.7% and 86.61% | Population Hoechst High Intensity Objects (%) [5]: 0% | Population Membrane Permeable-Phenotype (%) [5]: 1.49% and 2.58% | Population Mitochondria Different-Phenotype (%) [5]: 7.92% and 1.03% | Population Mitotic Cells (%) [5]: 84.62% and 73.68% | Population Normal (%) [5]: 100% | Population Pyknosed Nuclei (%) [5]: 5.58% and 8.48% | Population Tubulin-Different-Phenotype (%) [5]: 5.45% and 12.89% | Total Cell Count [5]: 233 and 224 | Population Apoptotic (%) [6]: 25% and 38.46% | Population Fragmented Nuclei (%) [6]: 13.64% and 8.2% | Population Healthy Nuclei (%) [6]: 79.09% and 84.7% | Population Hoechst High Intensity Objects (%) [6]: 0% | Population Membrane Permeable-Phenotype (%) [6]: 4.02% and 7.74% | Population Mitotic Cells (%) [6]: 75% and 61.54% | Population Normal (%) [6]: 100% | Population Pyknosed Nuclei (%) [6]: 7.27% and 7.1% | Population Tubulin-Different-Phenotype (%) [6]: 24.71% and 43.87% | Total Cell Count [6]: 220 and 183

CCC(=O)OCC(=O)[C@@]1(OC(=O)CC)[C@@H](C)C[C@H]2[C@@H]3CCC4=CC(=O)C=C[C@]4(C)[C@@]3(Cl)[C@@H](O)C[C@@]21C [BECLOMETHASONE DIPROPIONATE]
Population Apoptotic (%) [1]: 38% and 42% | Population Fragmented Nuclei (%) [1]: 13% and 30% | Population Healthy Nuclei (%) [1]: 73% and 40% | Population Hoechst High Intensity Objects (%) [1]: 3% | Population Membrane Permeable-Phenotype (%) [1]: 1% and 5% | Population Mitochondria Different-Phenotype (%) [1]: 2% and 10% | Population Mitotic Cells (%) [1]: 61% and 57% | Population Normal (%) [1]: 96% | Population Pyknosed Nuclei (%) [1]: 13% and 30% | Population Tubulin-Different-Phenotype (%) [1]: 47% and 63% | Total Cell Count [1]: 135 and 155 | Population Apoptotic (%) [2]: 40% | Population Healthy Nuclei (%) [2]: 69% and 42% | Population Hoechst High Intensity Objects (%) [2]: 8% and 5% | Population Mitochondria Different-Phenotype (%) [2]: 17% and 20% | Population Mitotic Cells (%) [2]: 60% and 59% | Population Normal (%) [2]: 91% and 94% | Population Pyknosed Nuclei (%) [2]: 20% and 24% | Population Tubulin-Different-Phenotype (%) [2]: 87% and 94% | Total Cell Count [2]: 157 and 96 | Population Apoptotic (%) [3]: 50% and 47% | Population Fragmented Nuclei (%) [3]: 16% and 30% | Population Healthy Nuclei (%) [3]: 65% and 45% | Population Hoechst High Intensity Objects (%) [3]: 1% and 6% | Population Membrane Permeable-Phenotype (%) [3]: 3% and 7% | Population Mitochondria Different-Phenotype (%) [3]: 2% and 7% | Population Mitotic Cells (%) [3]: 50% and 52% | Population Normal (%) [3]: 98% and 93% | Population Pyknosed Nuclei (%) [3]: 18% and 24% | Population Tubulin-Different-Phenotype (%) [3]: 34% and 60% | Total Cell Count [3]: 134 and 150 | Population Apoptotic (%) [4]: 40% and 19% | Population Fragmented Nuclei (%) [4]: 13% and 38% | Population Healthy Nuclei (%) [4]: 66% and 40% | Population Hoechst High Intensity Objects (%) [4]: 6% | Population Mitochondria Different-Phenotype (%) [4]: 30% and 12% | Population Mitotic Cells (%) [4]: 59% and 80% | Population Normal (%) [4]: 93% | Population Pyknosed Nuclei (%) [4]: 19% and 21% | Population Tubulin-Different-Phenotype (%) [4]: 86% and 79% | Total Cell Count [4]: 148 and 104 | Population Apoptotic (%) [5]: 28% and 52% | Population Fragmented Nuclei (%) [5]: 13% and 31% | Population Healthy Nuclei (%) [5]: 56% and 41% | Population Hoechst High Intensity Objects (%) [5]: 3% and 7% | Population Membrane Permeable-Phenotype (%) [5]: 1% and 5% | Population Mitochondria Different-Phenotype (%) [5]: 15% and 9% | Population Mitotic Cells (%) [5]: 71% and 47% | Population Normal (%) [5]: 96% and 92% | Population Pyknosed Nuclei (%) [5]: 30% and 27% | Population Tubulin-Different-Phenotype (%) [5]: 61% and 54% | Total Cell Count [5]: 132 and 143 | Population Apoptotic (%) [6]: 67% and 37% | Population Fragmented Nuclei (%) [6]: 21% and 33% | Population Healthy Nuclei (%) [6]: 54% and 33% | Population Hoechst High Intensity Objects (%) [6]: 6% and 3% | Population Membrane Permeable-Phenotype (%) [6]: 0% and 18% | Population Mitotic Cells (%) [6]: 32% and 62% | Population Normal (%) [6]: 93% and 96% | Population Pyknosed Nuclei (%) [6]: 24% and 33% | Population Tubulin-Different-Phenotype (%) [6]: 76% and 84% | Total Cell Count [6]: 162 and 99
